Results as given in ChEMBL document CHEMBL3112461, “Synthesis and characterization of a novel series of agonist compounds as potential radiopharmaceuticals for imaging dopamine D₂/₃ receptors in their high-affinity state” (J Med Chem, 2014).
Structures can show the parent of a compound that is named as a salt. Active and inactive are the calls of the source. The rule behind the calls is not given here.

Tests used:
[1] = biological target: T1, D(2) dopamine receptor (Homo sapiens, UniProt P14416); test: Displacement of [3H]spiperone from high-affinity state of human dopamine D2L receptor transfected in HEK293 cells after 2 hrs by scintillation counting analysis; assay type: cell-based
[2] = biological target: D(1A) dopamine receptor (Homo sapiens, UniProt P21728); test: Displacement of [3H]SCH23390 from human dopamine D1 receptor transfected in HEK293 cells after 2 hrs by scintillation counting analysis; assay type: cell-based
[3] = biological target: T1, D(2) dopamine receptor; test: Displacement of [3H]spiperone from low-affinity state of human dopamine D2S receptor transfected in HEK293 cells after 2 hrs by scintillation counting analysis; assay type: cell-based
[4] = biological target: D(3) dopamine receptor (Homo sapiens, UniProt P35462); test: Displacement of [3H]spiperone from human dopamine D3 receptor transfected in HEK293 cells after 2 hrs by scintillation counting analysis; assay type: cell-based
[5] = species: Homo sapiens; test: Selectivity ratio of Ki for human dopamine D1-like receptor to Ki for human dopamine D2-like receptor
[6] = biological target: T1, D(2) dopamine receptor; test: Displacement of [3H]spiperone from low-affinity state of human dopamine D2L receptor transfected in HEK293 cells after 2 hrs by scintillation counting analysis; assay type: cell-based
[7] = biological target: T2, D(4) dopamine receptor (Homo sapiens, UniProt P21917); test: Displacement of [3H]spiperone from human dopamine D4 receptor transfected in HEK293 cells after 2 hrs by scintillation counting analysis; assay type: cell-based
T2 sequence (P21917 whole entry): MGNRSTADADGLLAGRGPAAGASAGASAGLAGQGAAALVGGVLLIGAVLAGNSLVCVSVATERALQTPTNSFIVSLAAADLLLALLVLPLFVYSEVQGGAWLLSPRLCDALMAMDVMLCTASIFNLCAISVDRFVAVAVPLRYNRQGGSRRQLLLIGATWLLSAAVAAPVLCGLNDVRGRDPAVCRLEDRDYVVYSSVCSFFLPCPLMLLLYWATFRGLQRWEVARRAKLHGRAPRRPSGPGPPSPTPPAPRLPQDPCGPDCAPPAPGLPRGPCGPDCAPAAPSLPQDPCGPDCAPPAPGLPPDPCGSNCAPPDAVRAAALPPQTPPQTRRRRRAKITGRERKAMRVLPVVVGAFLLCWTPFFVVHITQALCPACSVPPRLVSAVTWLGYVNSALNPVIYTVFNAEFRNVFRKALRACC

[8] = biological target: D(1B) dopamine receptor (Homo sapiens, UniProt P21918); test: Displacement of [3H]SCH23390 from human dopamine D5 receptor transfected in HEK293 cells after 2 hrs by scintillation counting analysis; assay type: cell-based
[9] = biological target: D(2) dopamine receptor (Rattus norvegicus, UniProt P61169); test: Displacement of dopamine/[3-H]domperidone from high-affinity state of rat D2L receptor
[10] = biological target: T1, D(2) dopamine receptor; test: Agonist activity at human dopamine D2L receptor expressed in HEK293 cells assessed as inhibition of forskolin-induced cAMP accumulation after 30 mins by LANCE assay; assay type: functional, cell-based
[11] = Lipophilicity, log D of the compound; assay type: physicochemical; conditions: octanol/water
In short: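 Shake-flask LogD of the [18F]-labelled tracer. Activity left on the HLB cartridge was eluted with n-octanol. The eluate was vortexed 5 min at rt with an equal volume of 1 M phosphate buffer, pH 7.4, then centrifuged at 17 000g for 10 min. Organic and aqueous aliquots were gamma-counted and corrected for intact-tracer fraction by radio-TLC. Each run was in duplicate, and the mean was taken from ≥2 independent experiments.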

[12] = system: Nucleic Acid; test: Ratio of drug level from striatum to cerebellum of Sprague-Dawley rat at 5.8 +/- […] after 35 mins by autoradiographic analysis; assay type: ADME, nucleic-acid assay; conditions: in vitro
[13] = system: Nucleic Acid; test: Ratio of drug level from striatum to cortex of Sprague-Dawley rat at 5.8 +/- […] after 35 mins by autoradiographic analysis in presence of dopamine D2/3 receptor antagonist raclopride; conditions: in vitro
[14] = system: Nucleic Acid; test: Ratio of drug level from striatum to cerebellum of Sprague-Dawley rat at 5.8 +/- […] after 35 mins by autoradiographic analysis in presence of dopamine D2/3 receptor antagonist raclopride; assay type: nucleic-acid assay; conditions: in vitro
[15] = system: Nucleic Acid; test: Ratio of drug level from striatum to cerebellum of Sprague-Dawley rat at 5.8 +/- […] after 35 mins by autoradiographic analysis in presence of GTP; assay type: ADME, nucleic-acid assay; conditions: in vitro
[16] = system: Nucleic Acid; test: Ratio of drug level from striatum to cortex of Sprague-Dawley rat at 5.8 +/- […] after 35 mins by autoradiographic analysis in presence of GTP; assay type: ADME, tissue-based; conditions: in vitro
[17] = system: Nucleic Acid; test: Ratio of drug level from striatum to cortex of Sprague-Dawley rat at 5.8 +/- […] after 35 mins by autoradiographic analysis; assay type: ADME, tissue-based; conditions: in vitro
[18] = system: Nucleic Acid; test: Ratio of drug level from striatum to cortex of Sprague-Dawley rat at […] after 35 mins by autoradiographic analysis; assay type: ADME, tissue-based
[19] = system: Nucleic Acid; test: Ratio of drug level from striatum to cerebellum of Sprague-Dawley rat at 4.5 +/- 3.6 nM after 35 mins by autoradiographic analysis in presence of dopamine D2/3 receptor antagonist raclopride; assay type: nucleic-acid assay
In short: (§1)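 Rat brain slice autoradiography with 10 μM raclopride co-incubated to define nonspecific binding. Slices were preincubated 15 min at rt in Tris buffer (5 mM KCl, 2 mM CaCl2, 2 mM MgCl2, 120 mM NaCl, pH 7.4). They were then exposed 35 min at 37 °C to radioligand at about 5 nM, washed ice-cold, and imaged on phosphor screens for 6–10 h with striatal and reference-region ROIs.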

[20] = system: Nucleic Acid; test: Ratio of drug level from striatum to cerebellum of Sprague-Dawley rat at […] after 35 mins by autoradiographic analysis in presence of dopamine D2/3 receptor antagonist raclopride; assay type: nucleic-acid assay
[21] = system: Nucleic Acid; test: Ratio of drug level from striatum to cortex of Sprague-Dawley rat at 4.5 +/- 3.6 nM after 35 mins by autoradiographic analysis; assay type: ADME, tissue-based
In short: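 In vitro autoradiography on rat brain slices. Slices were preincubated 15 min at rt in 50 mM Tris-HCl, 5 mM KCl, 2 mM CaCl2, 2 mM MgCl2, 120 mM NaCl, pH 7.4. They were then incubated 35 min at 37 °C with radioligand at about 5 nM, washed in ice-cold buffer and dipped in water. Phosphor screens were exposed 6–10 h, with manual striatal and reference-region ROIs. Values are mean SD over slides from n experiments.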

[22] = system: Nucleic Acid; test: Ratio of drug level from striatum to cortex of Sprague-Dawley rat at […] after 35 mins by autoradiographic analysis in presence of dopamine D2/3 receptor antagonist raclopride
[23] = system: Nucleic Acid; test: Ratio of drug level from striatum to cortex of Sprague-Dawley rat at 4.5 +/- 3.6 nM after 35 mins by autoradiographic analysis in presence of dopamine D2/3 receptor antagonist raclopride; in short: as §1
[24] = system: Nucleic Acid; test: Ratio of drug level from striatum to cerebellum of Sprague-Dawley rat at […] after 35 mins by autoradiographic analysis in presence of GTP; assay type: ADME, nucleic-acid assay
[25] = system: Nucleic Acid; test: Ratio of drug level from striatum to cortex of Sprague-Dawley rat at […] after 35 mins by autoradiographic analysis in presence of GTP; assay type: ADME, tissue-based
[26] = system: Nucleic Acid; test: Ratio of drug level from striatum to cerebellum of Sprague-Dawley rat at […] after 35 mins by autoradiographic analysis; assay type: ADME, nucleic-acid assay

Chain of D(1A) dopamine receptor (P21728 whole entry): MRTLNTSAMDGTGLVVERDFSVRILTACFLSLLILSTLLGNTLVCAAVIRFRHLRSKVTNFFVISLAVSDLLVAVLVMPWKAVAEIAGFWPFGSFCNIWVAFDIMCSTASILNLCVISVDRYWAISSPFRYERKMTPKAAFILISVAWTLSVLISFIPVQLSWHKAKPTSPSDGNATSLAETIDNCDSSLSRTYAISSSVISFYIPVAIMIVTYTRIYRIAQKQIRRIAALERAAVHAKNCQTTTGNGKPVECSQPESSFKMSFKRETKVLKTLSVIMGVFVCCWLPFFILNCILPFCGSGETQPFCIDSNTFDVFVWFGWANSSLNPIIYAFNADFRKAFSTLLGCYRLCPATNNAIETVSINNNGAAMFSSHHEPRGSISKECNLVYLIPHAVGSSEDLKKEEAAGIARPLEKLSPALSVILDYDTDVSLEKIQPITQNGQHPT
T1 sequence (P14416 whole entry): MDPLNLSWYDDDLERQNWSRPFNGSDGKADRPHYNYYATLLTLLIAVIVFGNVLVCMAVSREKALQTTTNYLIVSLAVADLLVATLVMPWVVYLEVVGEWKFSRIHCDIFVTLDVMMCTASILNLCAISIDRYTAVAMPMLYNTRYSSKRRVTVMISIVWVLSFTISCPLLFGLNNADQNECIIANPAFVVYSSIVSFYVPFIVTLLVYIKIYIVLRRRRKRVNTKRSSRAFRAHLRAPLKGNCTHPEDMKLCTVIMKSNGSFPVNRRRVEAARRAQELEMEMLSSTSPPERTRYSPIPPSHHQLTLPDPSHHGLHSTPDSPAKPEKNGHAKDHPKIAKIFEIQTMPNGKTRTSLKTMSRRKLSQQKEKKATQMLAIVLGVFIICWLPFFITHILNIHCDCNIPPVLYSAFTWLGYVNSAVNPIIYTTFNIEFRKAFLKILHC
Chain of D(1B) dopamine receptor (P21918 whole entry): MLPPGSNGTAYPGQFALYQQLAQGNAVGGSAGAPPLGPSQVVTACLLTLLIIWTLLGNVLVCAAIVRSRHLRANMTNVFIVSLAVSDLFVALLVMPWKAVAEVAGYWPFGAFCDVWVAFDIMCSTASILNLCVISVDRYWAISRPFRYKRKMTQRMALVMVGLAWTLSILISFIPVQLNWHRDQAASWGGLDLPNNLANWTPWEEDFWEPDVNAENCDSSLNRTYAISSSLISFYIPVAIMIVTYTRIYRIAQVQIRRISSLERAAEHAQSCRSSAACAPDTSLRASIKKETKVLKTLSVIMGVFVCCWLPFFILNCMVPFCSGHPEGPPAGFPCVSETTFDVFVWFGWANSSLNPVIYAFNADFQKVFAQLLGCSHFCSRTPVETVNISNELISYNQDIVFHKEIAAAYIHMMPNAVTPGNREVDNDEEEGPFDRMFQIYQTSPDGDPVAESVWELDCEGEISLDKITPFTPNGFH
Chain of D(3) dopamine receptor (P35462 whole entry): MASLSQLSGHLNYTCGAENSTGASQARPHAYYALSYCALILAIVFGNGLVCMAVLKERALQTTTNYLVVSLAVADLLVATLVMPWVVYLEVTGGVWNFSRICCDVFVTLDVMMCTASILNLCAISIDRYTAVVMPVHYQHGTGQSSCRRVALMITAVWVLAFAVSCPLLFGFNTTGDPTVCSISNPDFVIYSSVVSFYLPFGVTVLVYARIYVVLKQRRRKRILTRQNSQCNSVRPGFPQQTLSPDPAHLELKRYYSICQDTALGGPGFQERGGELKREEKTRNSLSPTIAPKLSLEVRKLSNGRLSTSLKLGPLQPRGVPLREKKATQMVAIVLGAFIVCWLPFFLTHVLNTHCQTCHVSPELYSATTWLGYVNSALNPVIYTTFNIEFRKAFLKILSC
Chain of D(2) dopamine receptor (Rattus norvegicus, UniProt P61169) (P61169 whole entry): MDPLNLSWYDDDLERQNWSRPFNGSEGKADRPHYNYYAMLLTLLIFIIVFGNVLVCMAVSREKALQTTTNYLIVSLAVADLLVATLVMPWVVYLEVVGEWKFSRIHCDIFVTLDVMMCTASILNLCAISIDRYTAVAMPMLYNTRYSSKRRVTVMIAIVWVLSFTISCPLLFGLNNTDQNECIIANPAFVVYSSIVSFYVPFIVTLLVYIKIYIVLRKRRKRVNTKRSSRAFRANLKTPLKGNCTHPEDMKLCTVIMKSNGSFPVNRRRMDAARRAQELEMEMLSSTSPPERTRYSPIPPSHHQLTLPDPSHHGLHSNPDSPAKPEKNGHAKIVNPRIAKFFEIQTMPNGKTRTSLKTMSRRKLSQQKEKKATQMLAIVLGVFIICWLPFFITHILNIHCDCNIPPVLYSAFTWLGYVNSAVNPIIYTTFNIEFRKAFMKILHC

SMILES	Ki ([2]; read-out: Ki) [µM]	Ki ([2]; read-out: pKi (converted)) [µM]	Ki ([3]; read-out: Ki) [nM]	Ki ([4]; read-out: Ki) [nM]	Ki ([4]; read-out: pKi (converted)) [nM]	Ratio Ki [5]	Ki ([6]; read-out: Ki) [nM]	Ki ([6]; read-out: pKi (converted)) [nM]	Ki ([7]; read-out: Ki) [nM]	Ki ([8]; read-out: Ki) [µM]	Ki ([8]; read-out: pKi (converted)) [µM]	EC50 [10] [nM]	other results
Oc1ccc2c(c1)O[C@@H](CN1CCN(c3ccc(I)cc3)CC1)CC2	46.5			24.2		> 100			14.3	17.8	17.4		inhibition [1]: inactive; inhibition [3]: inactive; inhibition [6]: inactive
CCCN1CCO[C@@H]2c3cc(O)ccc3CC[C@H]21 [NAXAGOLIDE HYDROCHLORIDE]													Ki [9]: 0.6 nM
Oc1ccc2c(c1)O[C@@H](CNCc1ccccc1)CC2	7.25									3.83	3.72		
Oc1ccc2c(c1)O[C@@H](CNCCN1CCN(c3ccc(OCC[18F])cc3)CC1)CC2													logD [11]: 1.48; Ratio [12]: 2.64; Ratio [13]: 1.2; Ratio [14]: 1.65; Ratio [15]: 1.67; Ratio [16]: 1.48; Ratio [17]: 1.9
CCCCCCNC[C@H]1CCc2ccc(O)cc2O1	10.9	10.5		547	19.1				5.7	27.7	2.75	0.0501	Ki ([7]; read-out: pKi (converted)): 5.01 nM
Oc1ccc2c(c1)O[C@@H](CN1CCN(c3ccc(OCCF)cc3)CC1)CC2				39.4	37.2	> 100			131	19.7			Ki ([7]; read-out: pKi (converted)): 47.9 nM; inhibition [1]: inactive; inhibition [2]: inactive; inhibition [3]: inactive; inhibition [6]: inactive
Oc1ccc2c(c1)O[C@@H](CNCc1ccccc1OCCCCF)CC2	1.16		452	33		> 100	156	145					
Oc1ccc2c(c1)O[C@@H](CNCc1ccc(OCCCC[18F])cc1)CC2													Ratio [18]: 1.68; Ratio [19]: 1.04; Ratio [20]: 1.1; Ratio [21]: 1.16; Ratio [22]: 1.03; Ratio [23]: 1.05; logD [11]: 2.45; Ratio [24]: 1.2; Ratio [25]: 1.13; Ratio [26]: 1.85

Now from value to molecule, other results behind:

Ki ([2]; read-out: Ki) [µM]	Ki ([2]; read-out: pKi (converted)) [µM]	Ki ([3]; read-out: Ki) [nM]	Ki ([4]; read-out: Ki) [nM]	Ki ([4]; read-out: pKi (converted)) [nM]	Ratio Ki [5]	Ki ([6]; read-out: Ki) [nM]	Ki ([6]; read-out: pKi (converted)) [nM]	Ki ([7]; read-out: Ki) [nM]	Ki ([8]; read-out: Ki) [µM]	Ki ([8]; read-out: pKi (converted)) [µM]	EC50 [10] [nM]	SMILES	other results
0.436	0.417	166	1.79	1.66	> 100	51.2	29.5					Oc1ccc2c(c1)O[C@@H](CNCc1ccccc1I)CC2	Ki ([1]; read-out: Ki): 0.68 nM; Ki ([1]; read-out: pKi (converted)): 0.162 nM; Ki ([3]; read-out: pKi (converted)): 83.2 nM
		252	10	8.71	> 100	235	219	27.7	9.7		0.158	Oc1ccc2c(c1)O[C@@H](CNCCN1CCN(c3ccc(OCCF)cc3)CC1)CC2	Ki ([7]; read-out: pKi (converted)): 22.9 nM; Ki ([1]; read-out: Ki): 6.67 nM; Ki ([1]; read-out: pKi (converted)): 5.01 nM; inhibition [2]: inactive; Ki ([3]; read-out: pKi (converted)): 234 nM
3.96	3.89	131	23	21.9	> 100	80.5	66.1	9.7	3.48		1.58	Oc1ccc2c(c1)O[C@@H](CNCCN1CCN(c3ccc(I)cc3)CC1)CC2	
6.91	6.61	92.7	12.1		> 100	80.5	61.7	32.1	2.89	2.45	0.398	Oc1ccc2c(c1)O[C@@H](CNCc1ccc(OCCCCF)cc1)CC2	Ki ([1]; read-out: Ki): 5.6 nM; Ki ([3]; read-out: pKi (converted)): 91.2 nM
8.67	8.13		13.9	5.62				1.59		3.55		Oc1ccc2c(c1)O[C@@H](CNCc1ccc(I)cc1)CC2	Ki ([7]; read-out: pKi (converted)): 1.55 nM
4.29	3.89	30.8	7.87	2.88	> 100	72.9	33.9	0.97	4.64	4.57	0.0316	Oc1ccc2c(c1)O[C@@H](CNCc1cccc(I)c1)CC2	Ki ([1]; read-out: Ki): 2.06 nM; Ki ([1]; read-out: pKi (converted)): 1.02 nM; Ki ([3]; read-out: pKi (converted)): 28.8 nM
